Active and inactive are the calls of the source. The rule behind the calls is not given here.
How the values were obtained:
Mus musculus [1] = experiment: Anticonvulsant activity in albino CF-1 mouse assessed as protection against subcutaneous metrazol-induced seizures at 300 mg/kg, ip after 4 hrs; assay type: functional, organism-based; parameters: dose 300 mg/kg
Method in brief: (§1)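 Male CF-1 mice, i.p. at 30, 100, 300 mg/kg in 0.5% methyl cellulose; metrazol dose convulsing 97% of animals injected s.c. in midline neck fold, mice isolated and watched 30 min; protected if no 3–5 s clonic spasm episode of limbs, jaws or vibrissae.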

Mus musculus [2] = experiment: Neurotoxicity in albino CF-1 mouse assessed as motor impairment at 300 mg/kg, ip after 4 hrs by rotarod test; assay type: toxicity, organism-based; parameters: dose 300 mg/kg, route intraperitoneal; details: in vivo
Method in brief: (§2)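 Minimal motor impairment in male CF-1 mice by rotorod after i.p. dosing; toxic if animal falls off rotating rod 3 times within 1 min. Screen doses 30, 100, 300 mg/kg; quantitative TD50 (95% confidence interval) determined at time of peak effect.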

[3] = Octanol-phosphate buffer partition coefficient, log P of the compound at 5 mg, after 24 hrs by UV spectroscopic analysis; assay type: physicochemical
Method in brief: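 5 mg compound added to 10 mL octanol plus 10 mL phosphate buffer in stoppered tube, mechanically shaken 24 h at room temperature, then left in separating funnel 6 h to equilibrate.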

Mus musculus [4] = experiment: Anticonvulsant activity in albino CF-1 mouse assessed as protection against maximal electroshock-induced seizures at 300 mg/kg, ip after 0.5 hrs; assay type: functional, organism-based; parameters: dose 300 mg/kg
Method in brief: (§3)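 Male CF-1 mice (18–25 g), i.p. in 0.5% methyl cellulose at 30, 100 and 300 mg/kg; MES: 60 Hz, 50 mA, 0.2 s through tetracaine-primed corneal electrodes; protection = abolished hind limb tonic extension. Value given as minimum dose active in half or more of mice.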

Mus musculus [5] = experiment: Anticonvulsant activity in albino CF-1 mouse assessed as protection against maximal electroshock-induced seizures at 300 mg/kg, ip after 4 hrs; assay type: functional, organism-based; parameters: dose 300 mg/kg; method in brief: as §3
Mus musculus [6] = experiment: Anticonvulsant activity in albino CF-1 mouse assessed as protection against 6 Hz psychomotor seizure at 100 mg/kg, ip after 0.25 hrs by minimal clonic seizure test; assay type: functional
Method in brief: (§4)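 Male CF-1 mice (18–25 g), i.p. 100 mg/kg in 0.5% methyl cellulose suspension; 6 Hz corneal stimulation, 32 mA for 3 s, four mice per time point. Protected if no minimal clonic phase with stereotyped automatistic behaviour.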

Mus musculus [7] = experiment: Neurotoxicity in albino CF-1 mouse assessed as motor impairment at 300 mg/kg, ip after 0.5 hrs by rotarod test; assay type: toxicity, organism-based; parameters: dose 300 mg/kg, route intraperitoneal; details: in vivo; method in brief: as §2
Mus musculus [8] = experiment: Anticonvulsant activity in albino CF-1 mouse assessed as protection against 6 Hz psychomotor seizure at 100 mg/kg, ip after 2 hrs by minimal clonic seizure test; assay type: functional; method in brief: as §4
Mus musculus [9] = experiment: Anticonvulsant activity in albino CF-1 mouse assessed as protection against maximal electroshock-induced seizures at 300 mg/kg, ip after 2 hrs; assay type: functional, organism-based; parameters: dose 300 mg/kg; method in brief: as §3
Mus musculus [10] = experiment: Anticonvulsant activity in albino CF-1 mouse assessed as protection against 6 Hz psychomotor seizure at 100 mg/kg, ip after 0.5 hrs by minimal clonic seizure test; assay type: functional; method in brief: as §4
Mus musculus [11] = experiment: Anticonvulsant activity in albino CF-1 mouse assessed as protection against 6 Hz psychomotor seizure at 100 mg/kg, ip after 1 hr by minimal clonic seizure test; assay type: functional; method in brief: as §4
Mus musculus [12] = experiment: Anticonvulsant activity in albino CF-1 mouse assessed as protection against 6 Hz psychomotor seizure at 100 mg/kg, ip after 4 hrs by minimal clonic seizure test; assay type: functional, organism-based; parameters: dose 100 mg/kg; method in brief: as §4
Mus musculus [13] = experiment: Anticonvulsant activity in albino CF-1 mouse assessed as protection against subcutaneous metrazol-induced seizures at 300 mg/kg, ip after 0.5 hrs; assay type: functional, organism-based; parameters: dose 300 mg/kg; method in brief: as §1
Rattus norvegicus = experiment: Anticonvulsant activity in Sprague-Dawley rat assessed as protection against pilocarpine-induced status epilepticus at 600 mg/kg, ip; assay type: functional, organism-based; parameters: dose 600 mg/kg
Method in brief: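 Male albino Sprague Dawley rats (150–180 g) dosed i.p., then challenged with pilocarpine; qualitative screen scored as protection or no protection, seizure severity graded on the Racine scale; N/F and deaths recorded, time taken post first Stage III seizure.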

[14] = Neuroprotective activity in hippocampal slices assessed as protection against kainic acid-induced cell death after 4 hrs; assay type: functional, tissue-based; details: Hippocampus
Method in brief: (§5)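 Organotypic hippocampal slice cultures exposed to NMDA or kainic acid alone or with test compound; propidium iodide in all wells, cell death read as PI fluorescence intensity; qualitative primary screen.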

Mus musculus [15] = experiment: Anticonvulsant activity in ip dosed albino CF-1 mouse assessed as protection against 6 Hz psychomotor seizure after 1 hr by minimal clonic seizure test; assay type: functional; details: albino CF-1, ip
Method in brief: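 Quantitative 6 Hz test in male CF-1 mice dosed i.p.; 32 mA for 3 s via corneal electrodes at time of peak effect; ED50 with 95% confidence interval, slope and standard error reported.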

[16] = Neuroprotective activity in hippocampal slices assessed as protection against NMDA-induced cell death after 4 hrs; assay type: functional, tissue-based; details: Hippocampus; method in brief: as §5
Mus musculus [17] = experiment: Anticonvulsant activity in ip dosed albino CF-1 mouse assessed as dose required to protect against maximal electroshock-induced seizures after 4 hrs; assay type: functional; method in brief: as §3

In the case of `Cc1cc(Oc2ccc(/C=N\NC(=O)c3ccncc3)cc2)ccc1Cl`, the Activity (Mus musculus [1]) is reported as “inactive”, the Activity (Mus musculus [2]) is reported as “Non-toxic” and the logP at 24 h [3] is reported as 4.21. The Activity (Mus musculus [4]) was “inactive”, the Activity (Mus musculus [5]) was “inactive” and the Activity (Mus musculus [6]) was “Active”. The Activity (Mus musculus [7]) was “Non-toxic”, the Activity (Mus musculus [8]) was “inactive” and the Activity (Mus musculus [9]) was “inactive”. For the same compound, the Activity (Mus musculus [10]) was “inactive”, the Activity (Mus musculus [11]) was “inactive” and the Activity (Mus musculus [12]) was “inactive”. For the same compound, the Activity (Mus musculus [13]) was “inactive”.

In the case of `O=C(N/N=C\c1ccc(Oc2ccc([N+](=O)[O-])cc2)cc1)c1ccncc1`, the Activity (Mus musculus [1]) is reported as “inactive”, the Activity (Mus musculus [2]) is reported as “Non-toxic” and the logP at 24 h [3] is reported as 3.23. The Activity (Mus musculus [4]) was “inactive”, the Activity (Mus musculus [5]) was “inactive” and the Activity (Mus musculus [7]) was “Non-toxic”. The Activity (Mus musculus [9]) was “inactive” and the Activity (Mus musculus [13]) was “inactive”.

In the case of `O=C(N/N=C\c1ccc(Oc2ccc3ccccc3c2)cc1)c1ccncc1`, the Activity (Mus musculus [1]) is reported as “inactive”, the Activity (Mus musculus [2]) is reported as “Non-toxic” and the logP at 24 h [3] is reported as 4.52. The Activity (Mus musculus [4]) was “inactive”, the Activity (Mus musculus [5]) was “inactive” and the Activity (Mus musculus [7]) was “Non-toxic”. The Activity (Mus musculus [9]) was “inactive” and the Activity (Mus musculus [13]) was “inactive”.

In the case of `O=C1Nc2ccccc2/C1=N\NC(=O)c1ccncc1`, the Activity (Mus musculus [1]) is reported as “inactive”, the Activity (Rattus norvegicus) is reported as “inactive” and the Activity (Mus musculus [4]) is reported as “inactive”. For the same compound, the Activity (Mus musculus [5]) was “inactive”, the Activity (Mus musculus [6]) was “Active” and the Activity (Mus musculus [8]) was “inactive”. The Activity (Mus musculus [9]) was “inactive”, the Activity (Mus musculus [10]; route intraperitoneal) was 50% and the Activity (Mus musculus [11]) was “Active”. For the same compound, the Activity (Mus musculus [12]) was “inactive” and the Activity (Mus musculus [13]) was “inactive”.

In the case of `O=C(N/N=C\c1ccc(Oc2ccccc2)cc1)c1ccncc1`, the Activity (Mus musculus [1]) is reported as “inactive”, the Activity (Mus musculus [2]) is reported as “Non-toxic” and the logP at 24 h [3] is reported as 3.37. The Activity (Mus musculus [4]) was “inactive”, the Activity (Mus musculus [5]) was “inactive” and the Activity (Mus musculus [7]) was “Non-toxic”. The Activity (Mus musculus [9]) was “inactive” and the Activity (Mus musculus [13]) was “inactive”.

With `O=C(N/N=C\c1ccc(Oc2ccc(Br)cc2)cc1)c1ccncc1` the Activity (Mus musculus [1]) was “inactive”, the Activity (Mus musculus [2]) was “Non-toxic” and the logP at 24 h [3] was 4.03. The Activity (Mus musculus [4]) was “inactive”, the Activity (Mus musculus [5]) was “inactive” and the Activity (Mus musculus [6]) was “inactive”. For the same compound, the Activity (Mus musculus [7]) was “Non-toxic”, the Activity (Mus musculus [8]) was “Active” and the Activity (Mus musculus [9]) was “inactive”. For the same compound, the Activity (Mus musculus [10]) was “inactive”, the Activity (Mus musculus [11]) was “inactive” and the Activity (Mus musculus [12]) was “inactive”. For the same compound, the Activity (Mus musculus [13]) was “inactive”.

With `O=C(N/N=C\c1ccc(Oc2ccc(Cl)cc2)cc1)c1ccncc1` the Activity (Mus musculus [1]) was “inactive”, the logP at 24 h [3] was 3.95 and the Activity (Mus musculus [4]) was “inactive”. The Activity (Mus musculus [5]) was “inactive”, the Activity (Mus musculus [7]) was “Non-toxic” and the Activity (Mus musculus [9]) was “inactive”. The Activity (Mus musculus [13]) was “inactive”.

With `O=C(N/N=C\c1ccc(Oc2ccc3c(c2)OCO3)cc1)c1ccncc1` the Activity (Mus musculus [1]) was “inactive”, the Activity (Mus musculus [2]) was “Non-toxic” and the logP at 24 h [3] was 3.2. For the same compound, the Activity (Mus musculus [4]) was “inactive”, the Activity (Mus musculus [5]) was “inactive” and the Activity (Mus musculus [7]) was “Non-toxic”. The Activity (Mus musculus [9]) was “inactive” and the Activity (Mus musculus [13]) was “inactive”.

In the case of `Cc1ccc(Oc2ccc(/C=N\NC(=O)c3ccncc3)cc2)cc1`, the Activity (Mus musculus [1]) is reported as “inactive”, the Activity [14] is reported as “inactive” and the Activity (Mus musculus [2]) is reported as “Non-toxic”. For the same compound, the logP at 24 h [3] was 3.65, the Activity (Mus musculus [4]) was “inactive” and the ED50 (Mus musculus [15]) was over 200 mg/kg. The Activity (Mus musculus [6]) was “Active”, the Activity [16] was “inactive” and the Activity (Mus musculus [7]) was “Non-toxic”. The Activity (Mus musculus [8]; route intraperitoneal) was 50%, the Activity (Mus musculus [9]) was “inactive” and the Activity (Mus musculus [10]) was “Active”. For the same compound, the Activity (Mus musculus [11]; route intraperitoneal) was 75%, the Activity (Mus musculus [12]) was “inactive” and the Activity (Mus musculus [13]) was “inactive”. For the same compound, the Activity (Mus musculus [17]) was 300 mg/kg.
